In ChEMBL document CHEMBL3352189 (J Med Chem, 2014):

Assays:
Mus musculus [1] = experiment: Toxicity in Venezuelan equine encephalitis virus TC83 infected C3H/HeN mouse assessed as body weight loss at 5 mg/kg/day, ip BID for 4 days; assay type: organism-based; design: route intraperitoneal; details: in vivo, 96 h
Mus musculus [2] = experiment: Toxicity in Venezuelan equine encephalitis virus TC83 infected C3H/HeN mouse assessed as induction of hunched posture at 40 mg/kg/day, ip BID for 4 days; assay type: organism-based; design: route intraperitoneal; details: in vivo, 96 h
[3] = target: Beta-1 adrenergic receptor (Homo sapiens) (UniProt P08588); experiment: Displacement of [125I]cyanopindolol from human adrenergic beta1 receptor at 10 uM
[4] = target: D(1A) dopamine receptor (Homo sapiens) (UniProt P21728); experiment: Displacement of [3H]SCH-23390 from human dopamine D1 receptor at 10 uM
Chain of D(1A) dopamine receptor (Homo sapiens) (P21728 whole entry): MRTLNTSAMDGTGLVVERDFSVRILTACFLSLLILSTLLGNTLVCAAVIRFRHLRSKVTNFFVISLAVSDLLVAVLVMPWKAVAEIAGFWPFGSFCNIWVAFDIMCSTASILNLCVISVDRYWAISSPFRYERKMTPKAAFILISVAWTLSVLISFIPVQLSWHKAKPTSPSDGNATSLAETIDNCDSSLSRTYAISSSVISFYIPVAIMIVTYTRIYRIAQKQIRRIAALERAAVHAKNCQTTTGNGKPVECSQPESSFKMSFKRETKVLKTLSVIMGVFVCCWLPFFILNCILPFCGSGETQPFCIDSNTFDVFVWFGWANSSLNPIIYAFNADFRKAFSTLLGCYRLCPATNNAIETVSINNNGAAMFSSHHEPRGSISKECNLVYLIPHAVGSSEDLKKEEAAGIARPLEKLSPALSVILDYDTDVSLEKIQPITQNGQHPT

[5] = target: D(3) dopamine receptor (Homo sapiens) (UniProt P35462); experiment: Displacement of [3H]spiperone from human dopamine D3 receptor at 10 uM
[6] = target: D(4) dopamine receptor (Homo sapiens) (UniProt P21917); experiment: Displacement of [3H]spiperone from human dopamine D4.2 receptor at 10 uM
Chain of D(4) dopamine receptor (Homo sapiens) (P21917 whole entry): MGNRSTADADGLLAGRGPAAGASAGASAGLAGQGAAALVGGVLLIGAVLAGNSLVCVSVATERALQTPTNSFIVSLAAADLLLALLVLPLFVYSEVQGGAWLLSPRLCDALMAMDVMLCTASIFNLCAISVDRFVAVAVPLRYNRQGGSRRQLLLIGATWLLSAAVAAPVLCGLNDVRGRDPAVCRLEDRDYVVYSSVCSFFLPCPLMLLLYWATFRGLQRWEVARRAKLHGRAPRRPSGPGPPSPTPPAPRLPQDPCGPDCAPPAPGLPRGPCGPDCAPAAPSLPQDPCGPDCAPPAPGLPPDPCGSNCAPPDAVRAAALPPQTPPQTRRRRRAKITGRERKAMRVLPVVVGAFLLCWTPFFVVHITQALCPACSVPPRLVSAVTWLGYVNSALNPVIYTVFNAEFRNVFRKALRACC

[7] = target: Endothelin-1 receptor (Homo sapiens) (UniProt P25101); experiment: Displacement of [125I]endothelin-1 from human ETA receptor at 10 uM
Chain of Endothelin-1 receptor (Homo sapiens) (P25101 whole entry): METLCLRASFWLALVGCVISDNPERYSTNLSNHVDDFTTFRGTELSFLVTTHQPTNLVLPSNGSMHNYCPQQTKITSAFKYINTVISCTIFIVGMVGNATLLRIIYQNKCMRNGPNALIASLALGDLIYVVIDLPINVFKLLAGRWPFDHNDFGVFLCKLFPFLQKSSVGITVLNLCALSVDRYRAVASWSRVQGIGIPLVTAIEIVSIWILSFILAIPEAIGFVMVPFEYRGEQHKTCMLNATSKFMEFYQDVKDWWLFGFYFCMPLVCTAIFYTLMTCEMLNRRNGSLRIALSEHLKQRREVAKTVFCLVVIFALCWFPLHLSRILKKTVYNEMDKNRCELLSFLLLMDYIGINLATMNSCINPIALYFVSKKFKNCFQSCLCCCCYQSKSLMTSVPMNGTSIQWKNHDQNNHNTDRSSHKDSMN

[8] = target: Endothelin receptor type B (Homo sapiens) (UniProt P24530); experiment: Displacement of [125I]endothelin-1 from human ETB receptor at 10 uM
[9] = target: Epidermal growth factor receptor (Homo sapiens) (UniProt P00533); experiment: Displacement of [125I]EGF from human EGFR at 10 uM
Chain of Epidermal growth factor receptor (Homo sapiens) (P00533 whole entry): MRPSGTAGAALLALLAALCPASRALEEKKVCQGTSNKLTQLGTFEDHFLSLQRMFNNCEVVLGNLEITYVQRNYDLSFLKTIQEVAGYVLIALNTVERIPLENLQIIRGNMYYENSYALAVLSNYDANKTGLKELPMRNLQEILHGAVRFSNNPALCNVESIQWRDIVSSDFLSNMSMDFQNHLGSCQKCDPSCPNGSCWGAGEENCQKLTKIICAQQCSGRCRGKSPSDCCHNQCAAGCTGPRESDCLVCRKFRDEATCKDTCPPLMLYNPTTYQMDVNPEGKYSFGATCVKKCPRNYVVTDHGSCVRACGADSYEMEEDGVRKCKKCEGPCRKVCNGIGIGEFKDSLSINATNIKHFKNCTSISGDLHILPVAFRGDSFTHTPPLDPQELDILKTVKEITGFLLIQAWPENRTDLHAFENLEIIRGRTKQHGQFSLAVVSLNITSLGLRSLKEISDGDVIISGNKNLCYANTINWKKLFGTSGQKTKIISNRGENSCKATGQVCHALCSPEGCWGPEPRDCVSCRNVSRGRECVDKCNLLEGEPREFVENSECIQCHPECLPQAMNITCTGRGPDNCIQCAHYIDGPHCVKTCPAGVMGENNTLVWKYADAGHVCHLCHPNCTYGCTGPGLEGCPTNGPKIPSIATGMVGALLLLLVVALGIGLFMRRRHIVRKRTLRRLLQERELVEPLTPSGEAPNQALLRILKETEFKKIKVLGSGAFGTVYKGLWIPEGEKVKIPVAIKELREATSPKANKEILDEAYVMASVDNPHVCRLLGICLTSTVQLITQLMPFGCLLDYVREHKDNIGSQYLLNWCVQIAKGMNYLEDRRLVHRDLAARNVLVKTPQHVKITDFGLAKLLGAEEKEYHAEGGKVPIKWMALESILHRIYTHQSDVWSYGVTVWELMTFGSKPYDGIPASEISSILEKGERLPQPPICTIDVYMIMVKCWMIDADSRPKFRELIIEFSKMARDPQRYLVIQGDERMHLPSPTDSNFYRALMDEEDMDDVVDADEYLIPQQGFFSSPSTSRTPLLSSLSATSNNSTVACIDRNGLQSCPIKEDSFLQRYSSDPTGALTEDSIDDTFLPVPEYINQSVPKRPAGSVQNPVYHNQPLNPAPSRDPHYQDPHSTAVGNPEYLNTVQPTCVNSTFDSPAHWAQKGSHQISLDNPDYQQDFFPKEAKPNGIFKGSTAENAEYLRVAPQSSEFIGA

[10] = target: GABA-A receptor; anion channel (Homo sapiens) (UniProt P14867+P47870+P18507+P28472+P48169+Q99928+Q9UN88+P34903+O00591+O14764+Q8N1C3+P18505+P78334+P47869+P31644+Q16445); experiment: Displacement of ABC from rat GABAA receptor central flunitrazepam site at 10 uM; assay type: protein-complex assay; details: target entry is the homologue from another species
Rattus norvegicus [11] = species on record: Rattus norvegicus; experiment: Displacement of [3H]kainic acid from rat kainate receptor at 10 uM
[12] = target: T1, Glutamate NMDA receptor (Rattus norvegicus) (UniProt P35439+Q00959+Q00960+Q00961+Q62645+Q8VHN2+Q9R1M7); experiment: Displacement of [3H]MDL 105,519 from rat NMDA receptor glycine binding site binding site at 10 uM; assay type: protein-complex assay
[13] = target: T1, Glutamate NMDA receptor (Rattus norvegicus); experiment: Displacement of [3H]CGP-39653 from rat NMDA receptor agonist binding site binding site at 10 uM; assay type: protein-complex assay
Rattus norvegicus [14] = species on record: Rattus norvegicus; experiment: Displacement of [3H]idazoxan from rat Imidazole receptor 2 at 10 uM
Mus musculus [15] = species on record: Mus musculus; experiment: Displacement of [125I]interleukin-1beta from mouse IL1 receptor at 10 uM
[16] = target: Muscarinic acetylcholine receptor M1 (Homo sapiens) (UniProt P11229); experiment: Displacement of [3H]N-Methylscopolamine from human muscarinic M1 receptor at 10 uM
[17] = target: Muscarinic acetylcholine receptor M2 (Homo sapiens) (UniProt P08172); experiment: Displacement of [3H]N-Methylscopolamine from human muscarinic M2 receptor at 10 uM
[18] = target: Neuronal acetylcholine receptor (Rattus norvegicus) (UniProt P04757+P09483+P12389+P12390+P12392+P43144+Q9JLB5+P12391+P43143+P20420+Q05941); experiment: Displacement of [125I]epibatidine from human nAchR at 10 uM; assay type: protein-complex assay
[19] = target: Delta-type opioid receptor (Homo sapiens) (UniProt P41143); experiment: Displacement of [3H]naltrindole from human delta1 opiate receptor at 10 uM
Chain of Delta-type opioid receptor (Homo sapiens) (P41143 whole entry): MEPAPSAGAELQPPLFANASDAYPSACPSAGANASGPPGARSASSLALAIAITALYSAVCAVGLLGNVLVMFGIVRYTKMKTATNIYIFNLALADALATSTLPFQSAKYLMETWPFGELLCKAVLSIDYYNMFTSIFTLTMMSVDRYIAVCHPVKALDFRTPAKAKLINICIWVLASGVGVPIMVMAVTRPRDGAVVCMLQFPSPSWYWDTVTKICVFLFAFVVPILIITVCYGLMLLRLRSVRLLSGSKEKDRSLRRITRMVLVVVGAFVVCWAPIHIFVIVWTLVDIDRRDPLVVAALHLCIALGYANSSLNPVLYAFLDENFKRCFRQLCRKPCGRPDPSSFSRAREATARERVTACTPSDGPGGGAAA

[20] = target: Kappa-type opioid receptor (Homo sapiens) (UniProt P41145); experiment: Displacement of [3H]diprenorphine from human kappa opiate receptor at 10 uM
Chain of Kappa-type opioid receptor (Homo sapiens) (P41145 whole entry): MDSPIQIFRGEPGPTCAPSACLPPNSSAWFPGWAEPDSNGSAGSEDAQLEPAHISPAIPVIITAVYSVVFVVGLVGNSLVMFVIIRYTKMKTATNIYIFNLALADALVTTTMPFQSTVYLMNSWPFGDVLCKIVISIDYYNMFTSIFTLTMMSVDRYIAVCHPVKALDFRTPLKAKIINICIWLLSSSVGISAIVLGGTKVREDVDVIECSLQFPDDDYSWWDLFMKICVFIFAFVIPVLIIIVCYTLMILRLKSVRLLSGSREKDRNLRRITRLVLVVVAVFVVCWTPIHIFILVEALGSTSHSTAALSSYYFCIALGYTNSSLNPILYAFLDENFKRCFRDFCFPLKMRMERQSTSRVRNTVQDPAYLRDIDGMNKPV

[21] = target: Mu-type opioid receptor (Homo sapiens) (UniProt P35372); experiment: Displacement of [3H]diprenorphine from human mu opiate receptor at 10 uM
Chain of Mu-type opioid receptor (Homo sapiens) (P35372 whole entry): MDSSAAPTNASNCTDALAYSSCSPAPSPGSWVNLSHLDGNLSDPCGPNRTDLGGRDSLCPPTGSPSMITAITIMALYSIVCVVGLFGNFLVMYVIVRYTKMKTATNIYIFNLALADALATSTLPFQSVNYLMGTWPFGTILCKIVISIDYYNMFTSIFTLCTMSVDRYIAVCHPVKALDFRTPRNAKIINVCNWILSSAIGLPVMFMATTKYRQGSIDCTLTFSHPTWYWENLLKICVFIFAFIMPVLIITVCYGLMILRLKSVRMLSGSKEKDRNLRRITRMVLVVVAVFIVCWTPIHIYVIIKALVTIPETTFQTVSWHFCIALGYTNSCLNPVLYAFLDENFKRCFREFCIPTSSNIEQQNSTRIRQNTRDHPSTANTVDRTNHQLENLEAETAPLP

hERG (KCNH2) = hERG (KCNH2) (Homo sapiens, UniProt Q12809); experiment: Displacement of [3H]astemizole from human ERG channel at 10 uM; details: probe [3H]astemizole
Oryctolagus cuniculus = species on record: Oryctolagus cuniculus; experiment: Displacement of [3H]alpha,beta-methylene-ATP from rabbit P2X channel at 10 uM
Rattus norvegicus [22] = species on record: Rattus norvegicus; experiment: Displacement of [125I]triiodothyronine from rat thyroid hormone receptor 10 uM
[23] = target: Sodium-dependent dopamine transporter (Homo sapiens) (UniProt Q01959); experiment: Displacement of [125I]RTI-55 from human DAT at 10 uM
Chain of Sodium-dependent dopamine transporter (Homo sapiens) (Q01959 whole entry): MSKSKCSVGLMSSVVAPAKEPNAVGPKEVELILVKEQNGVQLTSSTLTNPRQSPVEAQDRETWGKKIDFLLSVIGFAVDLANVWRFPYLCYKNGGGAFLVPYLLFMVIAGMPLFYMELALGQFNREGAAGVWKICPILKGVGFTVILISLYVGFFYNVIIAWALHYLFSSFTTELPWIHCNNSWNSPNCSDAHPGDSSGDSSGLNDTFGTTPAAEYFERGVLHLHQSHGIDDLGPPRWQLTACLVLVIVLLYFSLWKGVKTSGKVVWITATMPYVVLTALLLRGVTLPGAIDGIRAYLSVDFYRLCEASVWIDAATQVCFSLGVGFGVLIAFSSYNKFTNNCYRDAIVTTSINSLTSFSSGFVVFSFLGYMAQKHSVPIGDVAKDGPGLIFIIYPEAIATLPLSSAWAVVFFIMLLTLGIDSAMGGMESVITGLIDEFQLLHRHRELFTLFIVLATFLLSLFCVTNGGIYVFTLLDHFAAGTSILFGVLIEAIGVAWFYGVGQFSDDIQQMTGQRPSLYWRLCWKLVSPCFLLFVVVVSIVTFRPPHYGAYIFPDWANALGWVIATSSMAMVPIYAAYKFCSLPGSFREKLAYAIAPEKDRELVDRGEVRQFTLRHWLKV

Rattus norvegicus [24] = species on record: Rattus norvegicus; experiment: Displacement of [3H]GABA from rat GABA transporter at 10 uM
[25] = Plasma concentration in C57BL/6 mouse at 1 mg/kg, ip administered as single dose measured after 20 mins by LC/MS analysis based RACE assay; assay type: ADME, organism-based; design: dose 1 mg/kg, route intraperitoneal
Summary of the method: (§1)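 Single intraperitoneal dose of 1, 5 or 10 mg/kg given to C57BL/6 mice, 3 mice per dose and time point, with a vehicle-control cohort. Plasma was sampled at 20 and 120 min post-dose and drug level measured by LC/MS. Each time point averaged two injections (<20% difference); values are means ± standard deviation in μM.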

[26] = test system: Venezuelan equine encephalitis virus; experiment: Antiviral activity against Venezuelan equine encephalitis virus V3526 infected in Vero 76 cells assessed as reduction in virus-induced cytopathic effect after 2 days by Celltiter-Glo reagent based assay; assay type: functional, organism-based; details: V3526, Vero 76, 48 h
[27] = Stability in 1:1 PBS/acetonitrile assessed as parent compound remaining; assay type: physicochemical; details: buffer
Summary of the method: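 Aqueous stability measured after 48 h incubation, in PBS pH 7.4 or in 1:1 PBS/acetonitrile; reported as % parent remaining.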

Plasma = experiment: Protein binding in mouse plasma at 1 uM; assay type: ADME, cell-free
Liver = experiment: Stability in mouse liver microsomes as parent compound remaining; assay type: ADME
Summary of the method: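 Mouse hepatic microsomes incubated for 1 h; reported as % parent remaining.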

[28] = Hepatotoxicity in human Fa2N-4 cells; assay type: toxicity, cell-based; details: read-out: LD50 (the source's name)
Cytochrome P450 1A2 = Cytochrome P450 1A2 (Homo sapiens, UniProt P05177); experiment: Inhibition of human CYP1A2 at 10 uM; assay type: ADME
Summary of the method: (§2)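 Human CYP inhibition run with reference inhibitors as controls: α-naphthoflavone for CYP1A2 and ketoconazole for CYP3A4.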

CYP3A4 = CYP3A4 (Homo sapiens, UniProt P08684); experiment: Inhibition of human CYP3A4 at 10 uM; assay type: ADME; summary of the method: as §2
Chain of CYP3A4 (P08684 whole entry): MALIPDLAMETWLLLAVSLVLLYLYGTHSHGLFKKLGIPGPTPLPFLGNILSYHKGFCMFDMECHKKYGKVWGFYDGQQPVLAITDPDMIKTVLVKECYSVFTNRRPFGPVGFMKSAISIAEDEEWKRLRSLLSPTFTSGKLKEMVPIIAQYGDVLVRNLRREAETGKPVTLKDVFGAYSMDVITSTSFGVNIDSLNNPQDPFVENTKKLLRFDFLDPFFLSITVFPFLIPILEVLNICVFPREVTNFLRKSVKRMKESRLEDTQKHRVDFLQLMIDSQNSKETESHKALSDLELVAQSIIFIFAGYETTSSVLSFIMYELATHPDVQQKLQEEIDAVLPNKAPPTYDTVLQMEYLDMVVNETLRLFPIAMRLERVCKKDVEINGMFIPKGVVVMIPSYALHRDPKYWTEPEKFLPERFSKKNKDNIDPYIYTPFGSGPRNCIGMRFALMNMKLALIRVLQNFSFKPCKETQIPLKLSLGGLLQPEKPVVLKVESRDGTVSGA

[29] = Plasma concentration in C57BL/6 mouse at 5 mg/kg, ip administered as single dose measured after 20 mins by LC/MS analysis based RACE assay; assay type: ADME, organism-based; design: dose 5 mg/kg, route intraperitoneal; summary of the method: as §1
[30] = Drug concentration in C57BL/6 mouse brain at 1 mg/kg, ip administered as single dose measured after 120 mins by LC/MS analysis based RACE assay; assay type: ADME, organism-based; design: dose 1 mg/kg, route intraperitoneal; details: read-out: Drug uptake
Summary of the method: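 Brain tissue taken at the terminal 120 min point after one intraperitoneal dose (1, 5 or 10 mg/kg) in C57BL/6 mice, 3 per group, with a vehicle cohort. Drug level measured by LC/MS, averaging two injections per sample; reported as mean ± standard deviation, μM.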

CN1CCN(C)/C(=N/c2ccc([N+](=O)[O-])cc2C(=O)Nc2ccccc2)C1
Activity (Mus musculus [1]): Non-toxic | Activity (Mus musculus [2]): Non-toxic | inhibition [3]: 3.56% | inhibition [4]: 2.65% | inhibition [5]: -1.53% | inhibition [6]: 11.2% | inhibition [7]: 7.78% | inhibition [8]: 8.32% | inhibition [9]: -2.63% | inhibition [10]: 15.2% | inhibition (Rattus norvegicus [11]): 22.3% | inhibition [12]: 12.9% | inhibition [13]: -2.6% | inhibition (Rattus norvegicus [14]): 14.4% | inhibition (Mus musculus [15]): 3.11% | inhibition [16]: 0.73% | inhibition [17]: 2.1% | inhibition [18]: 10.8% | inhibition [19]: -2.18% | inhibition [20]: 9.71% | inhibition [21]: 25.4% | inhibition at 10 µM (hERG (KCNH2)): 30% | inhibition (Oryctolagus cuniculus): 14.2% | inhibition (Rattus norvegicus [22]): 1.61% | inhibition [23]: 10.8% | inhibition (Rattus norvegicus [24]): 0.42% | concentration at 20 min [25]: 200 nM | EC50 [26]: 20 nM | Stability [27]: 95.9% | PPB (Plasma): 85% | Stability (Liver): 42.9% | CC50 [28]: > 250000 nM | inhibition (INH) (Cytochrome P450 1A2): 1.5% | inhibition at 10 µM (CYP3A4): 18% | concentration at 20 min [29]: 1450 nM | concentration at 2 h [30]: 190 nM
